Experimental data as given in ChEMBL document CHEMBL1926677, “Further structure-activity relationship studies on 8-substituted-3-[2-(diarylmethoxyethylidenyl)]-8-azabicyclo[3.2.1]octane derivatives at monoamine transporters” (Bioorg Med Chem, 2011).

Tests used:
[1] = organism: Rattus norvegicus; test: Selectivity ratio of Ki for SERT in Sprague-Dawley rat brain homogenates to Ki for DAT in Sprague-Dawley rat brain homogenates; format: tissue-based
[2] = biological target: Transporter (Rattus norvegicus, UniProt Q63380); test: Displacement of [3H]nisoxetine from NET in Sprague-Dawley rat brain cortex membranes after 1 hr; format: cell membranes, Membrane
Transporter, sequence (Q63380 whole entry): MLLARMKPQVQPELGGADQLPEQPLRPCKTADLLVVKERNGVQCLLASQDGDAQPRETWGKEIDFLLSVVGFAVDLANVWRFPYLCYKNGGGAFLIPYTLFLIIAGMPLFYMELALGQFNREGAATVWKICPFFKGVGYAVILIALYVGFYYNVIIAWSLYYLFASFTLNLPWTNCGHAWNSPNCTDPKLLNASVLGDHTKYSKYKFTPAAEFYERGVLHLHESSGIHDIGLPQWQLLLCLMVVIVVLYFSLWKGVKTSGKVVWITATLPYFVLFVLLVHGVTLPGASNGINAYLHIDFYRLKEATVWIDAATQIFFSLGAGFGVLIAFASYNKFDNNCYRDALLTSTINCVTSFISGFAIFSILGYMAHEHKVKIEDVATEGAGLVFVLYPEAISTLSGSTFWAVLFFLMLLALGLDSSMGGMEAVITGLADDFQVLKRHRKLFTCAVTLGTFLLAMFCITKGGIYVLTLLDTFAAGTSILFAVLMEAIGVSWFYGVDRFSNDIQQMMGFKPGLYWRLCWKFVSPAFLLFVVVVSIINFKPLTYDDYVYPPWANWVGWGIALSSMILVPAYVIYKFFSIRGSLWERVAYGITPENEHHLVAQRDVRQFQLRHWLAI
In short: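 Rat frontal cortex membranes in 50 mM Tris, 120 mM NaCl, 5 mM KCl, pH 7.4, washed at 50,000 × g, 8 mg wet tissue/tube. 0.5 nM [3H]nisoxetine, 1 h on ice; GF/B filters presoaked in 0.05% PEI. Nonspecific: 1 µM desipramine. Compounds first screened at 1 µM for displacement.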

[3] = biological target: Sodium-dependent dopamine transporter (Rattus norvegicus, UniProt P23977); test: Displacement of [3H]WIN35428 from DAT in Sprague-Dawley rat brain homogenates after 1 hr by scintillation counting; format: tissue-based
Sodium-dependent dopamine transporter, sequence (P23977 whole entry): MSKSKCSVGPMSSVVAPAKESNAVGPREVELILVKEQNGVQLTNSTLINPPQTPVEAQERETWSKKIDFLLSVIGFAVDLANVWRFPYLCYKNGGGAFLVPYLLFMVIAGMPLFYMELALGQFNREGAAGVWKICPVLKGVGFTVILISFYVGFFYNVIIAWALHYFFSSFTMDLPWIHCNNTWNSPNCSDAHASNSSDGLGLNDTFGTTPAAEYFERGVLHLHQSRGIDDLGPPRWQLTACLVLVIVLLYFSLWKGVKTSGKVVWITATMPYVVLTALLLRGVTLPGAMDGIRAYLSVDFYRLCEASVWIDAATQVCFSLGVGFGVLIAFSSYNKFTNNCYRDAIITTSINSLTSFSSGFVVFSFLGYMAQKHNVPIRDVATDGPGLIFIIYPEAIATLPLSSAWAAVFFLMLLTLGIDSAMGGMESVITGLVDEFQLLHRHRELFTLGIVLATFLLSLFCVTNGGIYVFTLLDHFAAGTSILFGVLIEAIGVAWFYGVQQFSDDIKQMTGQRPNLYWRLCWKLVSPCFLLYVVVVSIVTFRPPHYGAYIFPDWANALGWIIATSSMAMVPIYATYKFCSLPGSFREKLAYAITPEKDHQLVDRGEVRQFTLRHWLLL
In short: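 Male Sprague-Dawley rats (200–250 g); caudate-putamen homogenised in ice-cold modified Krebs-HEPES buffer pH 7.4, washed by repeated 20,000 × g spins; fresh membranes ~0.3% w/v (150–300 µg protein). Nonspecific: 100 µM cocaine.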

[4] = organism: Rattus norvegicus; test: Selectivity ratio of Ki for NET in Sprague-Dawley rat brain cortex membranes to Ki for DAT in Sprague-Dawley rat brain homogenates; format: cell membranes; details: Membrane
[5] = biological target: Sodium-dependent serotonin transporter (Rattus norvegicus, UniProt P31652); test: Displacement of [3H]citalopram from SERT in Sprague-Dawley rat brain homogenates after 60 mins by liquid scintillation counting; format: tissue-based
Sodium-dependent serotonin transporter, sequence (P31652 whole entry): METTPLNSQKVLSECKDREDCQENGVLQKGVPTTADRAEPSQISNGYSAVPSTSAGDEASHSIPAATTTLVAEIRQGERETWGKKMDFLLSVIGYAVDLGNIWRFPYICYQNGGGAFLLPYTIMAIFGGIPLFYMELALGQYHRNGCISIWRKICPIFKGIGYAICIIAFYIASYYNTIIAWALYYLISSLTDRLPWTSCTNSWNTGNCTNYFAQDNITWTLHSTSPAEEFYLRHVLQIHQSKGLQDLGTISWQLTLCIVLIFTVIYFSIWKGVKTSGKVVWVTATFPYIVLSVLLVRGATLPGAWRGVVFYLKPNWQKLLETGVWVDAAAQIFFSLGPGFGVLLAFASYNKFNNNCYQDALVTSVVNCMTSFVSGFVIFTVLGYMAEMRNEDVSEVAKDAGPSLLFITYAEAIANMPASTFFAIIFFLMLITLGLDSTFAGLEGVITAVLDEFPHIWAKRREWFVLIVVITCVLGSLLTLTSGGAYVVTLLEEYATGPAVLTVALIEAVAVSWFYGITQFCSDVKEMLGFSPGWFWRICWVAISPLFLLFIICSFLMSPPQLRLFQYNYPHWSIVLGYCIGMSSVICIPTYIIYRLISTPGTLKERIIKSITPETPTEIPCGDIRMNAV
In short: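 Midbrain from male Sprague-Dawley rats (200–225 g), frozen, homogenised in 50 mM Tris with 120 mM NaCl, 5 mM KCl (pH 7.4, 25 °C), washed at 20,000 × g. Nonspecific: 1 µM citalopram. GF/B filters in polyethylenimine, liquid scintillation counting.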

[6] = Selectivity ratio of DAT over SERT

SMILES | Ratio Ki [1] | Ki [2] [nM] | Ki [3] [nM] | Ratio Ki [4] | Ki [5] [nM] | Ratio [6]
Fc1ccc(C(OC/C=C2\C[C@H]3CC[C@@H](C2)N3Cc2ccc(Cl)cc2)c2ccc(F)cc2)cc1 | 168 | 5300 | 3.9 | 1360 | 656 | 
CCCN1[C@@H]2CC[C@H]1C/C(=C/COC(c1ccccc1)c1ccccc1)C2 |  |  | 245 |  |  | 
Fc1ccc(C(OC/C=C2\C[C@H]3CC[C@@H](C2)N3CCCc2ccccc2)c2ccc(F)cc2)cc1 |  |  |  |  |  | 300
C=CCN1[C@@H]2CC[C@H]1C/C(=C/COC(c1ccc(F)cc1)c1ccc(F)cc1)C2 | 167 | 3120 | 21 | 149 | 3460 | 
CN1[C@@H]2CC[C@H]1C/C(=C/COC(c1ccccc1)c1ccccc1)C2 |  |  | 130 |  |  | 300
C=CCN1[C@@H]2CC[C@H]1C/C(=C/COC(c1ccccc1)c1ccccc1)C2 |  |  | 143 |  |  | 
Cc1ccc(CN2[C@@H]3CC[C@H]2C/C(=C/COC(c2ccc(F)cc2)c2ccc(F)cc2)C3)cc1 | 68 | 2750 | 6.1 | 450 | 405 | 
CCCN1[C@@H]2CC[C@H]1C/C(=C/COC(c1ccc(F)cc1)c1ccc(F)cc1)C2 | 133 | 2850 | 41 | 69 | 5460 | 
Fc1ccc(C(OC/C=C2\C[C@H]3CC[C@@H](C2)N3CC2CC2)c2ccc(F)cc2)cc1 | 1060 | 2500 | 4 | 625 | 4240 | 
C#CCN1[C@@H]2CC[C@H]1C/C(=C/COC(c1ccccc1)c1ccccc1)C2 |  |  | 536 |  |  | 
Fc1ccc(C(OC/C=C2\C[C@H]3CC[C@@H](C2)N3Cc2ccccc2)c2ccc(F)cc2)cc1 |  |  |  |  | 2220 | 
C(/COC(c1ccccc1)c1ccccc1)=C1/C[C@H]2CC[C@@H](C1)N2CCCc1ccccc1 |  |  |  |  |  | 300
Cc1ccc(CN2[C@@H]3CC[C@H]2C/C(=C/COC(c2ccccc2)c2ccccc2)C3)cc1 | 57 | 1770 | 13 | 136 | 746 | 
Clc1ccc(CN2[C@@H]3CC[C@H]2C/C(=C/COC(c2ccccc2)c2ccccc2)C3)cc1 | 72 | 2710 | 7.6 | 554 | 544 | 
CCN1[C@@H]2CC[C@H]1C/C(=C/COC(c1ccccc1)c1ccccc1)C2 |  |  | 286 |  |  | 
C(/COC(c1ccccc1)c1ccccc1)=C1/C[C@H]2CC[C@@H](C1)N2Cc1ccccc1 | 113 | 1390 | 48 | 29 | 5420 | 300
CCN1[C@@H]2CC[C@H]1C/C(=C/COC(c1ccc(F)cc1)c1ccc(F)cc1)C2 | 149 | 3580 | 40 | 89 | 5960 | 
Fc1ccc(CN2[C@@H]3CC[C@H]2C/C(=C/COC(c2ccc(F)cc2)c2ccc(F)cc2)C3)cc1 | 234 | 3150 | 4.9 | 643 | 1140 | 
CN1[C@@H]2CC[C@H]1C/C(=C/COC(c1ccc(F)cc1)c1ccc(F)cc1)C2 |  |  | 19 |  |  | 300
Fc1ccc(CN2[C@@H]3CC[C@H]2C/C(=C/COC(c2ccccc2)c2ccccc2)C3)cc1 | 585 | 3340 | 7 | 477 | 4090 | 
C(/COC(c1ccccc1)c1ccccc1)=C1/C[C@H]2CC[C@@H](C1)N2CC1CC1 |  |  | 169 |  |  | 
